Experimental data as given in ChEMBL document CHEMBL1649336, “Isolation and characterization of minor analogues of silvestrol and other constituents from a large-scale re-collection of Aglaia foveolata” (J Nat Prod, 2010).

Key:
HT-29 = test: Cytotoxicity against human HT-29 cells after 3 days by sulforhodamine B assay; type: functional; settings: HT-29, 72 h, read-out: ED50 (the source's name)
Summary of the method: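 HT-29 (ATCC) cells grown in MEME with 10% FBS and antibiotics at 37 °C, 5% CO2, used one day after a medium change at 60–70% confluence. 9500 cells/well exposed in triplicate to serial dilutions (10% DMSO vehicle, also the control) for 3 days. Cells fixed with cold TCA, stained with 0.4% SRB, dye solubilized in 10 mM Tris (pH 10), A515 read. ED50 by nonlinear regression.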

Transcription factor p65 = Transcription factor p65 (Homo sapiens, UniProt Q04206); test: Inhibition of NF-kappaB p65 isolated from nuclear extract of human HeLa cells assessed as blockade of binding to biotinylated consesus sequence by chemiluminescence assay; type: cell-free
Sequence of Transcription factor p65 (Q04206 whole entry): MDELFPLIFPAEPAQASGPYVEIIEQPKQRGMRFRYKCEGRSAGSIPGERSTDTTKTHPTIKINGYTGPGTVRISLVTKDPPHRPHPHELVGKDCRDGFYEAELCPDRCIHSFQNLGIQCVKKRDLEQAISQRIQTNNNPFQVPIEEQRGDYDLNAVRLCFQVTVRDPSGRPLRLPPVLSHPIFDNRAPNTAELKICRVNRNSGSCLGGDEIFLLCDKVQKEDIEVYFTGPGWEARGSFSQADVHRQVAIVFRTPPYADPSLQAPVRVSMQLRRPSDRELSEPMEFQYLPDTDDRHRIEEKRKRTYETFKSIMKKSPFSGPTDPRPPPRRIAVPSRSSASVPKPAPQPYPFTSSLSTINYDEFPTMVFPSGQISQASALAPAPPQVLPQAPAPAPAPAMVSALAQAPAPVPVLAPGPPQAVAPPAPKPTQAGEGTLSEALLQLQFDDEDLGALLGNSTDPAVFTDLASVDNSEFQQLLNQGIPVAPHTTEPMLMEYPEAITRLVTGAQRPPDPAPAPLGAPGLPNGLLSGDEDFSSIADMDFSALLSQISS

| SMILES | EC50 (HT-29) | IC50 (Transcription factor p65) |
| --- | --- | --- |
| COC(=O)[C@H]1[C@@H](O)[C@@]2(O)c3c(OC)cc(O[C@@H]4O[C@@H]([C@H](O)CO)CO[C@@H]4OC)cc3O[C@@]2(c2ccc(OC)cc2)[C@@H]1c1ccccc1 | 2290 nM |  |
| COC(=O)[C@H]1[C@@H](O)[C@@]2(O)c3c(OC)cc(O[C@@H]4O[C@@H]([C@@H](O)CO)CO[C@@H]4OC)cc3O[C@@]2(c2ccc(OC)cc2)[C@@H]1c1ccccc1 | 1070 nM |  |
| CC(C)(O)[C@@H]1CC[C@@]2(O)CC[C@]3(C)[C@H](CC[C@@H]4[C@@]5(C)CCC(=O)C(C)(C)[C@H]5CC[C@]43C)[C@H]2O1 | > 10000 nM | > 20000 nM |
| CC(C)(O)[C@@H]1CC[C@](C)([C@H]2CC[C@]3(C)[C@@H]2CC[C@@H]2[C@@]4(C)CCC(=O)OC(C)(C)[C@@H]4CC[C@]23C)O1 | > 10000 nM | > 20000 nM |
| CC(C)(O)[C@@H]1CC[C@@](C)([C@H]2CC[C@]3(C)[C@@H]2CC[C@@H]2[C@@]4(C)CCC(=O)OC(C)(C)[C@@H]4CC[C@]23C)O1 | > 10000 nM | > 20000 nM |
| CC(C)C1=CC2=C(CO)C(=O)C[C@@H](O)[C@]2(C)CC1 | > 10000 nM | > 20000 nM |
| COC(=O)[C@H]1[C@@H](O)[C@@]2(O)c3c(OC)cc(O[C@@H]4O[C@@H]([C@@H](O)CO)CO[C@H]4OC)cc3O[C@@]2(c2ccc(OC)cc2)[C@@H]1c1ccccc1 [2'-EPISILVESTROL] | 1 nM |  |
| CC[C@@]1(O)C(=O)OCc2c1cc1n(c2=O)Cc2cc3ccccc3nc2-1 [CAMPTOTHECIN] | 60 nM |  |
| CC(=O)O[C@H]1C(=O)[C@@]2(C)[C@H]([C@H](OC(=O)c3ccccc3)[C@]3(O)C[C@H](OC(=O)[C@H](O)[C@@H](NC(=O)c4ccccc4)c4ccccc4)C(C)=C1C3(C)C)[C@]1(OC(C)=O)CO[C@@H]1C[C@@H]2O [PACLITAXEL] | 0.6 nM |  |
| COC(=O)[C@H]1[C@@H](O)[C@@]2(O)c3c(OC)cc(O[C@@H]4O[C@@H]([C@H](O)CO)CO[C@H]4OC)cc3O[C@@]2(c2ccc(OC)cc2)[C@@H]1c1ccccc1 [SILVESTROL] | 0.7 nM | > 20000 nM |
